Data published in publication PMC3423956 (European journal of medicinal chemistry, 2009).
pEC50: −log10 of the molar value.

Key:
HSV-1 (strain F) = assay: HSV-1 plaque reduction assay in Vero cells; type: cell-based; conditions: Human alphaherpesvirus 1, Vero
Stability in solution = type: physicochemical; conditions: for conversion to ACV: water
Summary of the method: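 Test compound was diluted from a freshly made stock into water and into methanol. Half was kept at room temperature and half in the autosampler at 4°C. Samples were injected every 15 min for 2 hr, then hourly, daily and weekly. Analysis was LC-MS/MS on a C18 column (ammonium formate pH 3 or water / methanol gradient, 30°C, ESI+, SRM). Guanine-analog formation was quantified against parent-nucleoside and acyclovir calibrations (10–1000 nM).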

[1] = tested on: herpes simplex virus (HSV); conditions: cited from earlier work
[2] = tested on: HCV subgenomic RNA replicon; assay: Anti-HCV activity in Huh-7 cells with HCV subgenomic RNA replicon system; type: cell-based; conditions: Hepatitis C virus, Huh-7, read-out: Anti-HCV activity Huh-7 cells EC50, Huh-7 cells, HCV replicon

| Compound | reversion to parent nucleoside (7 or 8) (Stability in solution; after 3 weeks) [%] | pEC50 [2] | other results |
| --- | --- | --- | --- |
| Nc1nc2c(ncn2COCCO)c(=O)[nH]1 [ACV, acyclovir] |  |  | pEC50 (HSV-1 (strain F); read-out: Activity against HSV-1 EC50): 7.12; EC90 (HSV-1 (strain F); read-out: Activity against HSV-1 EC90): 700 nM |
| COc1ccc(-c2cn3c(O)c4ncn(COCCO)c4nc3n2)cc1 [Compound 3, 6-(4-MeOPh)-TACV] |  |  | conversion to ACV (Stability in solution; after 3 weeks): 35%; conversion to ACV (Stability in solution; after 4 days): 4%; activity against herpes simplex virus (HSV) compared with parent [1]: as active as their parent congeners |
| COc1ccc(-c2cn3c(=O)c4ncn([C@H]5C[C@H](N=[N+]=[N-])[C@@H](CO)O5)c4nc3[nH]2)cc1 [Compound 32, 3-(3-Azido-2,3-dideoxy-β-D-erythro-pentofuranosyl)-3,9-dihydro-6-(4-methoxyphenyl)-9-oxo-5H-imidazo-[1,2-a]purine] | 60 |  |  |
| COc1ccc(-c2cn3c(=O)c4ncn([C@@H]5O[C@H](CO)[C@@H](O)[C@@]5(C)O)c4nc3[nH]2)cc1 [Compound 36, 3-(β-D-2-C-Methyl-ribofuranosyl)-3,9-dihydro-6-(4-methoxy-phenyl)-9-oxo-5H-imidazo-[1,2-a]purine] | 30 | > 5.00 |  |
| C[C@@]1(O)[C@H](O)[C@@H](CO)O[C@H]1n1cnc2c(=O)n3cc(-c4cccs4)[nH]c3nc21 [Compound 39, 3-(β-D-2-C-Methyl-ribofuranosyl)-3,9-dihydro-6-(2-thienyl)-9-oxo-5H-imidazo-[1,2-a]purine] | 60 | > 5.00 |  |
